Compound activity as filed in PubChem.
A selection: hits, their analogues and other compounds. The true share with any hit is near 1.5%.
iPSC survival up – increases survival of single human iPS cells; hiPSC single-cell survival, ATPlite luminescence; 100% = ROCK inhibitor wells, 0% = DMSO; survival enhancement, % at 20 µM; hit rate 0.044% among 360,000; AID 602274; in the data active means survival enhancement above about 18%;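 further: cells exposed to compounds for 16 hours before the ATP read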
CXCR6 inh – inhibitors of human CXCR6 receptor; CHO-K1 PathHunter CXCR6 beta-arrestin, luminescence; inhibition, % at 20 µM; O00574; hit rate 0.36% among 360,000; in the data active means inhibition above about 34%, passing the limit was not always enough;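 further: antagonist mode with CXCL16 agonist at 10 nM final; 0% = 10 nM CXCL16 with DMSO and 100% = unstimulated wells without agonist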
Target sequence (O00574 whole entry, looked up): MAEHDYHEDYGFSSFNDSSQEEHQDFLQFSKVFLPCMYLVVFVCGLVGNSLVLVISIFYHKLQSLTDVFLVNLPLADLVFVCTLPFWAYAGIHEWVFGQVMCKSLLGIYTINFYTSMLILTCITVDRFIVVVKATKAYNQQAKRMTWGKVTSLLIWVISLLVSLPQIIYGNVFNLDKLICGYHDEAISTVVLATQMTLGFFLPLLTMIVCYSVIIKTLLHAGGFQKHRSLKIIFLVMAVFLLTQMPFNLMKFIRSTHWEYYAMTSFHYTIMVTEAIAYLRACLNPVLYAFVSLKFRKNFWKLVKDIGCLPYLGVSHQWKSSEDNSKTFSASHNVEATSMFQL
APJ antagonist – antagonists of human APJ apelin receptor. P35414. CHO-K1 APJ beta-arrestin complementation, luminescence. inhibition, % at 20 µM. hit rate 0.32% among 330,000;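 active means inhibition above about 40% at 20 µM, limit read from the data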;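 further: cells challenged with 10 nM apelin-13 agonist together with compound; plate controls were apelin-13 plus DMSO wells for no effect and DMSO wells lacking apelin-13 for full effect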
CCR6 antagonist – blocks CCL20-driven beta-arrestin recruitment at human CCR6 | hit rate 0.49% among 340,000 | AID 493098 | inhibition, % at 20 µM | P51684 | CHO-K1 CCR6 PathHunter beta-arrestin, luminescence, CCL20-stimulated;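 active means compounds whose inhibition of the agonist-driven luminescence signal at 20 µM reaches about 50%, limit read from the data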;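 further: cells stimulated with CCL20 at 14 nM final; plate controls were DMSO with CCL20 for no effect and DMSO without agonist for full effect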
APJ ag – APJ receptor agonism; P35414; hit rate 0.11% among 330,000; AID 2520; CHO-K1 APJ PathHunter beta-arrestin, luminescence; 0% DMSO wells, 100% apelin; activation, % at 20 µM;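 active means activation more than six SD over the plate average, tested at 20 µM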;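 further: 0% = DMSO alone and 100% = apelin-13 at 10 nM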
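Assay system: CHO-K1 APJ beta-arrestin complementation cell line / Compound: single test compound dose, 20 µM final, 1% DMSO / Times: overnight seeding, 90 min compound at 25 °C, 1 h detection / Technique: beta-gal luminescence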
EBI2 antag – EBI2 (human) antagonism | P32249 | EBI2 beta-arrestin recruitment, luminescence, 7a,25-OHC stimulated | inhibition, % at 5 µM | hit rate 0.81% among 360,000 | AID 651636; in the data active means inhibition above about 38%;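 further: enzyme fragment complementation signal reports receptor beta-arrestin coupling in cells; 0% = agonist plus DMSO wells and 100% = wells without agonist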
EBI2 antag conf – EBI2 (human) antagonism, single concentration confirmation | shares compounds with EBI2 antag | EBI2 beta-arrestin luminescence, 7a,25-OHC antagonism | inhibition, % at 5 µM | hit rate 29% among 2,400 | AID 651997;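 active means inhibition of at least 50%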
EBI2 ag – activates EBI2, counter-screen for EBI2 antagonists; shares compounds with EBI2 antag; EBI2-expressing cells, agonist mode, luminescence, 60 min; 0% vehicle, 100% 7α,25-dihydroxycholesterol control; activation, % at 5 µM; 2,400 tested, under 10 active;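 active means activation of at least 50%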
bGal counter – beta-galactosidase inhibition counter-screen. shares compounds with EBI2 antag. purified beta-galactosidase, luminescent Galacton Star, 15 min. inhibition, % at 5 µM. hit rate 1% among 2,400. AID 652176;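 active means replicate-average signal at least 3 plate SD below neutral wells, shown as high inhibition, flagging enzyme-inhibiting false positives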;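 further: 0% = DMSO wells with enzyme and 100% = wells lacking enzyme; higher means stronger loss of beta-gal luminescence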
An asterisk follows results filed as active; / = not tested or not shown.

SMILES	iPSC survival up	CXCR6 inh	APJ antagonist	CCR6 antagonist	APJ ag	EBI2 antag	EBI2 antag conf	EBI2 ag	bGal counter
Cc1ccccc1OCC(=O)NNC(=O)C1CCN(c2ncnc3sc(C)c(C)c23)CC1	0	-13	-14	-9	4	50*	20	1	6
COc1ccc(N(CC(=O)NCCSc2ccccc2)S(C)(=O)=O)cc1	0	3	11	4	-2	63*	40	0	-12
O=C(/C=C/c1ccc(Cl)cc1)N1CCN(c2ccc(Cl)cc2[N+](=O)[O-])CC1	-2	1	3	15	-4	98*	80*	0	10
Cc1ccc(CNC(=O)c2cc(=O)c3cc(C)ccc3o2)cc1	-1	-5	12	-2	-5	13	/	/	/
CC1CCCCN1C(=S)Nc1ccc(S(=O)(=O)N2CCCCC2)cc1 (stereo not drawn)	-4	2	/	/	/	-1	/	/	/
C/C=C/C1=CC(=O)C[C@H](c2ccc(Cl)cc2)C1	-1	2	-1	14	-4	-2	/	/	/
COc1ccc2c(c1)CCCC21NC(=O)N(CC(=O)N2CC(C)OC(C)C2)C1=O (stereo not drawn)	0	8	-1	7	-2	-13	/	/	/
CCCCCCSc1ccc(-c2nc3ccc(C)cn3c2NCCCC)cc1OC	-3	20	/	/	/	63*	63*	-2	-21
COc1cc(/C=N/NC(=O)CSc2cc(C)c(Br)cc2C)ccc1O	1	-20	-1	-8	3	59*	9	-1	-14
COCCn1c(C)cc(C(=O)CN2C(=O)C(=O)N(CCC3=CCCCC3)C2=O)c1C	-3	-2	/	/	/	-2	/	/	/
Cc1ccc2oc(C(=O)N3CCC(O)(c4cccc(C(F)(F)F)c4)CC3)c(C)c2c1	0	0	-6	25	-4	57*	44	-1	-5
CCCCCCCCn1c2c(c(=N)c3ccccc31)CCC2	-1	-5	36	9	-3	10	/	/	/
Cc1cc(C)c2cc(C(=O)N3CCC(N4CCCCC4)CC3)[nH]c2c1	0	7	-15	15	-2	46*	25	0	7
CCC12C(=Nc3c(Cl)cccc31)C[C@@H]1CCN3C(=O)CCC[C@H]2[C@H]13 (stereo partly drawn)	1	3	/	1	/	3	/	/	/
Cc1ccc(Nc2ccc(C(=O)NCCc3ccccc3)cn2)cc1	-1	-4	9	7	-2	83*	58*	-1	-9
COc1ccccc1-c1ccc2c(c1)O[C@@H](CN(C)C(=O)Nc1cccc(F)c1)[C@H](C)CN([C@H](C)CO)S2(=O)=O	6	-14	/	/	/	44*	2	2	2
O=C(Cc1ccc(NC(=O)C2CCN(C(=O)C3CC3)CC2)cc1)Nc1cccc(C(=O)N2CCCCC2)c1	1	-5	/	7	/	-10	/	/	/
CCN(CC)CCSc1nnc2c3ccccc3n(Cc3ccccc3)c2n1	-1	16	10	21	0	54*	21	1	1
O=C(c1cc2cc(F)ccc2[nH]1)N1CCN(Cc2ccc3c(c2)OCO3)CC1	0	-10	-64	24	2	93*	79*	2	1
COc1ccc(S(=O)(=O)N2CCN(C(=O)c3cc(C)on3)CC2)cc1	1	-6	2	-1	0	-13	/	/	/
CCOC(=O)c1ccc(Nc2cc(C)nc(-c3ccccc3)n2)cc1	0	-2	-13	-9	2	57*	49	0	14
O=C1C=C(Nc2ccc(Cl)cc2)CC(c2ccccc2)C1 (stereo not drawn)	4	-2	6	16	-1	70*	55*	0	8
Cc1ccc(OCC(=O)c2ccc3c(c2)CCCC3)cc1C	-3	-2	10	19	-3	42	/	/	/
COc1ccc(NC(=O)N(C)C[C@H]2Oc3ccc(NS(=O)(=O)c4ccccc4)cc3C(=O)N([C@H](C)CO)C[C@@H]2C)cc1	1	-1	/	3	/	-11	/	/	/
COc1cccc(N(CC(=O)NCCSc2ccc(Cl)cc2)S(C)(=O)=O)c1	-1	-1	4	1	1	87*	69*	1	9
SMILES	iPSC survival up	CXCR6 inh	APJ antagonist	CCR6 antagonist	APJ ag	EBI2 antag	EBI2 antag conf	EBI2 ag	bGal counter
COc1ccc(S(=O)(=O)Nc2cccc3c2O[C@H](CN(C)Cc2ccc(Cl)c(Cl)c2)[C@@H](C)CN([C@H](C)CO)C3=O)cc1	0	1	1	13	-2	60*	59*	-1	4
O=C(O)c1ccc(/C=C2/SC(=S)N(Cc3ccccc3)C2=O)cc1	0	11	/	-5	/	10	/	/	/
Cc1ccccc1C(=O)NCC(=O)OC(C)C(=O)NC(C)CCc1ccccc1 (stereo not drawn)	0	-6	8	11	-3	-13	/	/	/
Cc1ccc(C(=O)Nc2ccc(C(=O)/C=C/c3cccs3)cc2)cc1	-2	4	-7	22	5	44	/	/	/
Cc1noc(C)c1COc1ccccc1C(=O)NCCc1ccc(F)cc1	1	22	/	8	/	6	/	/	/
Cc1cc2nc(-c3ccc(SCc4ccc(C#N)cc4)nc3)[nH]c2cc1C	3	-6	-7	-6	9	56*	40	0	-9
O=C(c1ccc(Br)cc1)N1CCC(C(=O)N2CCN(c3ccccc3)CC2)CC1	0	-8	10	25	-2	79*	39	0	-11
Cc1ccc(/C=C/C(=O)NC(=S)N2CCN(c3ccc(F)cc3)CC2)cc1	1	-8	-14	-6	-3	48*	21	-1	-10
COc1ccc2cc(C(c3nnnn3C3CCCCC3)N3CCCCCC3)c3nnnn3c2c1 (stereo not drawn)	-3	10	10	1	-6	54*	20	0	7
Cc1ccc(C2CC(=O)C(C=NCCN3CCN(C(=S)Nc4ccc(F)cc4)CC3)=C(O)C2)cc1 (stereo not drawn)	0	8	-16	1	-2	6	/	/	/
C[C@H](CO)N1C[C@H](C)[C@@H](CN(C)CC2CC2)Oc2c(NC(=O)Cc3ccccc3)cccc2C1=O	-2	-8	11	25	-4	3	/	/	/
COc1ccc(NC(=S)NC(=O)/C=C/c2ccccc2)cc1	0	-8	-32	-14	7	-11	/	/	/
